KCNK3 inh: human KCNK3 channel inhibition, primary screen. O14649. CHO-KCNK3 thallium flux, FluxOR fluorescence; hits give low values. B-score at 10 µM. 0.84% of 340,000 active;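 active means B-score under library mean minus 4 SD, starting fluorescence ratio at most library mean plus 5 SD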;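 further: more negative B-score means stronger inhibition of thallium flux through KCNK3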
hERG protect: compounds protecting human hERG from proarrhythmic drug block; activation (rescue from dofetilide block), less the hit threshold, % at 10 µM; 0.51% of 310,000 active; Q12809; CHO-hERG, FluxOR thallium flux, dofetilide IC70 present;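 active means activation above the mean of controls blocked by dofetilide plus 5 SD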;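 further: thallium influx through hERG after potassium depolarization seen as dye fluorescence rise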
KCNK9 block: blocks the human KCNK9 two-pore domain potassium channel; AID 488922; 1.2% of 310,000 active; HEK293 KCNK9, FluxOR thallium flux fluorescence; hits give low values; B-score at 10 µM;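 active means ratio B-score over 3 SD below the library mean, with starting fluorescence within 5 SD of its mean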;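 further: negative B-score means less thallium flux so channel inhibition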
KCNQ1 pot: potentiators or activators of human KCNQ1 potassium channel; P51787; CHO-K1 KCNQ1, thallium flux FluxOR fluorescence; hits give high values; B-score at 10 µM; 0.35% of 310,000 active; AID 2648;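 active means fluorescence ratio B-score, a plate-corrected score, at least three library SD, with initial intensity B-score within 5 SD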
Target sequence (P51787 whole entry, looked up): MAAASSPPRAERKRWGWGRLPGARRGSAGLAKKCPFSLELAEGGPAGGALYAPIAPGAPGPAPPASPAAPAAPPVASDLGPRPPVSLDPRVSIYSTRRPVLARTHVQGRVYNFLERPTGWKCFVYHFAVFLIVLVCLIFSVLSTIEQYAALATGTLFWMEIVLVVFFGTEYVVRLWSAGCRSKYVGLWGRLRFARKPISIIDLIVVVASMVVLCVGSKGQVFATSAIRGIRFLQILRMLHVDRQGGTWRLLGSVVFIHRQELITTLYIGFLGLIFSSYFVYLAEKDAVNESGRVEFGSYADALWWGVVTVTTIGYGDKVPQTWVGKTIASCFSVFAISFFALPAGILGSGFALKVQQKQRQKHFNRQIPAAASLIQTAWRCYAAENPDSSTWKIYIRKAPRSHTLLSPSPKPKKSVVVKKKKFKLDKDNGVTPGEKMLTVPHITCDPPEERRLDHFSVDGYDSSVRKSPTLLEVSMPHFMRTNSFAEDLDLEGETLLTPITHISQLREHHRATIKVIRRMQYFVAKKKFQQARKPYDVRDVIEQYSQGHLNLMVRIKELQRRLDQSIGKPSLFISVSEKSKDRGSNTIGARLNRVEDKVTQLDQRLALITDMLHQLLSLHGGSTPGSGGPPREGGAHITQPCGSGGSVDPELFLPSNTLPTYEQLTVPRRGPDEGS
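Assay system: stable KCNQ1 CHO-K1 line; medium: assay buffer, equal DMSO in all wells; timing: 90 min dye loading and 20 min compound exposure, both at room temperature; technique: kinetic FluxOR thallium fluorescence, 10-s 1-Hz baseline, 110-s post-stimulus read; read-out basis: B score of baseline-normalized fluorescence ratio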
KCNQ1 block: inhibitors of human KCNQ1 potassium channel. P51787. B-score at 10 µM. 1.3% of 310,000 active. AID 2642. CHO-K1 KCNQ1, FluxOR thallium flux fluorescence; hits give high values;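 active means compounds whose thallium flux B-score, printed positive for inhibition, exceeds three library SD while starting fluorescence stays within three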;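 further: channel opened by potassium depolarization with thallium stimulus after 20 min compound exposure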
Kir21 block: inhibitors of mouse Kir2.1 inward-rectifier potassium channel; P35561; HEK293-Kir2.1, FluxOR thallium flux fluorescence; hits give low values; 0.85% of 310,000 active; AID 1672; B-score at 10 µM;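 active means fluorescence ratio B-score at or below minus 3 SD of library scores, with starting-brightness B-score within 2 SD, cut at about -4.2 in these data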;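 further: channel flux triggered by added potassium and thallium sulfate stimulus; B-score of peak minus minimum fluorescence over baseline after thallium stimulus; more negative B-score means stronger Kir2.1 block with less thallium influx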
KCNK9 inh conf: human KCNK9 inhibitor confirmation | shares compounds with KCNK9 block | HEK293 KCNK9 cells, FluxOR thallium flux fluorescence | inhibition, % at 10 µM | 43% of 4,900 active | AID 492992;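 active means thallium signal inhibited by more than 5 SD of the compound-free buffer control wells, on both duplicate plates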;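 further: 0% = assay buffer control wells without compound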
Kir2-1 spec: tests whether KCNK9 modulators also affect mouse Kir2.1; shares compounds with KCNK9 block; Kir2.1 cells, FluxOR thallium flux fluorescence; inhibition, % at 10 µM; 4% of 4,900 active; AID 492993;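 active means thallium signal drop more than 5 SD beyond the mean of the no-compound control wells, seen in both duplicate plates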;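 further: signal is fluorescence rise after thallium addition divided by baseline fluorescence; plate controls were assay buffer only for no effect and full block by chlorpromazine control for full effect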
KCNK9 uninduced: second counter-screen for KCNK9 modulators: effect in non-induced cells. shares compounds with KCNK9 block. non-induced KCNK9-HEK293, FluxOR thallium flux. inhibition, % at 10 µM. 40% of 4,900 active. AID 492997;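 active means thallium signal drop beyond 5 SD of the untreated control mean, on both duplicate plates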;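 further: plate controls were buffer only IC0 wells for no effect and SID17386958 at its maximal inhibitory level for full effect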
The depositor's hits bear a star; i = inactive; nt = no result given. This is a sample that favours compounds with a hit; in the whole collection about 3.7% have one here.

SMILES	KCNK3 inh	hERG protect	KCNK9 block	KCNQ1 pot	KCNQ1 block	Kir21 block	KCNK9 inh conf	Kir2-1 spec	KCNK9 uninduced
CNC(=S)N1N=C(c2cccs2)CC1c1ccc(F)cc1 (stereo not drawn)	i	-9	i	i	i	0.22	nt	nt	nt
CCC(C)(C(=O)NC1CCCC1)N(C(=O)CNC(=O)c1ccccc1)c1c(C)n(C)n(-c2ccccc2)c1=O (stereo not drawn)	i	-4	i	i	i	-0.38	nt	nt	nt
CCC(C(=O)N1CCN(c2cccc(Cl)c2)CC1)c1ccccc1 (stereo not drawn)	-11*	-8	-11*	i	i	0.15	50%*	i	32%*
COC(=O)c1ccc(/C=C/c2c(-c3ccsc3)oc3ccc(N4CCOCC4)cc23)cc1	i	-6	i	i	i	0.75	nt	nt	nt
O=C(OCC1OC(n2ncc(=O)[nH]c2=O)C(OC(=O)c2ccccc2)C1OC(=O)c1ccccc1)c1ccccc1 (stereo not drawn)	i	-24	i	i	i	-0.49	i	i	33%*
O=C(CSc1nc(C(F)(F)F)cc(=O)[nH]1)Nc1nccs1	i	-14	i	i	i	0.52	nt	nt	nt
Cc1ccc(Cl)cc1N1CCN(C(=O)CN(c2ccccc2)S(=O)(=O)N(C)C)CC1	i	-13	-9*	i	i	0.27	28%*	i	34%*
CCOc1ccc(Br)cc1CC(=O)O	i	-7	i	i	i	-0.41	nt	nt	nt
CN(Cc1ccccc1)C(=O)CSc1n[nH]c(N)n1	i	-9	i	i	i	0.05	nt	nt	nt
O=C(CSc1ccc([N+](=O)[O-])cc1)c1ccccc1	i	nt	nt	nt	nt	nt	nt	nt	nt
Cc1ccc(S(=O)(=O)CC(=O)Nc2cc(C)on2)cc1	i	-4	i	i	i	0.03	nt	nt	nt
CN(C)C(C)(C)C#CCCCCC#CC(C)(C)N(C)C	i	nt	nt	nt	nt	nt	nt	nt	nt
Cc1ccc(C(=O)c2cc([N+](=O)[O-])ccc2N2CC(C)OC(C)C2)cc1 (stereo not drawn)	i	-3	i	i	i	-0.14	nt	nt	nt
O=C(O)c1ccc(-c2cccc([N+](=O)[O-])c2)o1	i	-11	i	i	i	-0.67	nt	nt	nt
Cc1ccccc1C(=NC(=O)c1ccccc1)c1ccccc1	i	-10	-10*	i	i	-2.5	47%*	i	46%*
O=C(c1ccoc1)N1CCC2(CC1)Oc1ccc(F)cc1C(=O)C21CC(c2ccc(Cl)cc2)=NO1 (stereo not drawn)	i	-6	i	i	i	0.71	nt	nt	nt
CCOC(=O)C1CCN(Cc2cc(=O)oc3cc(C)c(Cl)cc23)CC1	i	-3	i	i	i	0.43	i	i	i
COC(=O)c1c(N)sc2c1CCN(c1ncc(C(F)(F)F)cc1Cl)C2	i	-4	-9.4*	i	i	-0.42	38%*	i	i
CCOC(=O)/C(=N\Nc1ccccc1Cl)N1CCN(c2ccccc2OC)CC1	i	-11	-10*	i	i	0.7	32%*	i	29%*
COc1ccc(S(=O)(=O)N2CCN(Cc3ccc4c(c3)OCO4)CC2)cc1	i	-6	i	i	i	0.12	nt	nt	nt
Oc1ccc(/C=N/n2c(COc3ccccc3)n[nH]c2=S)c(O)c1	i	-15	-8.3*	i	i	1.2	48%*	i	35%*
Cc1ccc(NC(=S)NCC2CCN(C(C)c3ccccc3)C2)cc1 (stereo not drawn)	i	-10	i	i	i	-0.39	nt	nt	nt
CCOC(=O)C1=C(C)NC(=O)NC1/C=C/c1ccccc1OC (stereo not drawn)	i	3	i	i	i	0.83	nt	nt	nt
CCCCCc1ccc(OCCOCCn2c[n+](C)c3ccccc32)c(CCCCC)c1	i	-29	-8.4*	i	7*	-15	53%*	61%*	i
Cc1ccc(S(=O)(=O)N2CCN(C(=O)CSc3ncc(C(F)(F)F)cc3Cl)CC2)cc1	i	-6	i	i	i	-2.3	i	i	i
SMILES	KCNK3 inh	hERG protect	KCNK9 block	KCNQ1 pot	KCNQ1 block	Kir21 block	KCNK9 inh conf	Kir2-1 spec	KCNK9 uninduced
Cc1cc(C)cc(Oc2nc(C(F)(F)F)nc3ccccc23)c1	i	-3	i	i	i	0.52	i	i	24%*
O=C(c1ccco1)N1CCN(Cc2cc(=O)c(OCc3c(F)cccc3Cl)co2)CC1	i	-12	i	i	i	-0.31	nt	nt	nt
COc1ccc(NC(=O)C23CC4CC(C2)CC(c2ccccc2)(C4)C3)c(OC)c1	i	-2	i	i	i	0.35	i	i	i
S=C(Nc1ccccc1)Nc1ccc(OCc2ccccc2)cc1	i	-12	i	i	i	1	nt	nt	nt
CCN(c1cccc(C)c1)S(=O)(=O)c1ccc2c(c1)NC(=O)CCS2	i	-7	i	i	i	0.77	nt	nt	nt
O=C(COc1ccc2c(c1)OCO2)Nc1nccs1	i	-2	i	i	i	1	nt	nt	nt
CCC1(CC)SC(N)=NC1=O	i	nt	nt	nt	nt	nt	nt	nt	nt
CCc1ccc(N(CC)C(=O)c2ccc3c(Cl)c4c(nc3c2)CCC4)cc1	i	-11	i	i	i	1.8	i	i	27%*
O=C(CN1CCN(C(=O)CNC(=O)c2ccc3c(c2)OCO3)CC1)Nc1ccc(F)cc1	i	nt	nt	nt	nt	nt	nt	nt	nt
Cc1nc2ccc(NS(=O)(=O)c3ccc(F)c(C)c3)cc2[nH]1	i	-9	i	i	i	-1.8	nt	nt	nt
COC(=O)CSc1nnc(-c2ccccc2OC)o1	i	-4	i	i	i	0.78	nt	nt	nt
O=C(CCCCC(=O)OC1CCCCC1)OC1CCCCC1	i	nt	nt	nt	nt	nt	nt	nt	nt
CC(=O)Nc1ccc(NC(=O)COC(=O)COc2ccc3ccccc3c2)cc1	i	nt	nt	nt	nt	nt	nt	nt	nt
Oc1cccc(C(Nc2nccs2)c2ccc3cccnc3c2O)c1 (stereo not drawn)	i	-17	i	i	i	-0.56	i	i	i
CN(C)CC/C=C1/c2ccccc2Sc2ccc(Cl)cc21	i	-12	i	i	i	-4.3*	i	i	i
CCOc1ccccc1NC(=O)c1cc(CC(C)C)oc1C	i	-13	-18*	i	i	-0.33	62%*	i	43%*
CCOc1ccc(OCC)c(Nc2cc(C)nc3ncnn23)c1	i	-5	i	i	i	-0.04	i	i	24%*
CC12COC3(C(=O)Nc4ccc5ccccc5c4)CC1CCC32C (stereo not drawn)	i	-1	i	i	i	0.6	i	i	i
